Consider two compounds from paper PMC8113834 (Computational and Structural Biotechnology Journal, 2021).

Square brackets hold non-standard residues; d marks the D form. Peptide text beside a SMILES is read from it. pY = N[C@@H](Cc1ccc(OP(=O)(O)O)cc1)C(=O)O

As usually defined, the Kd is a measure of binding affinity in units of concentration.

The subject of experiment [1] is SHP2 C-SH2. Kind of experiment: NMR 1H,15N-HSQC titration of C-SH2. The format is binding, Human. The note with it: 1H,15N-HSQC with increasing peptide; protein 200 μM, 298 K. In outline: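 Uniformly 15N-labelled SHP2 C-SH2 is expressed in Tuner (DE3) E. coli in minimal medium with 15NH4Cl. Protein at 200 µM is titrated with increasing stoichiometric ratios of N-acetylated, C-amidated phosphopeptide. CSPs combine 1H and 0.15-weighted 15N shift differences.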

Experiment [2] has as its target T1, SHP2 N-SH2 (Homo sapiens, UniProt Q06124).
T1 sequence (Q06124 1-105): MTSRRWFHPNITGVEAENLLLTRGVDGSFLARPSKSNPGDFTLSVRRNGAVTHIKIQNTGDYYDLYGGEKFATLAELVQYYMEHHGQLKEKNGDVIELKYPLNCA
In words: NMR 1H,15N-HSQC titration of N-SH2. As to conditions: 1H,15N-HSQC with increasing peptide; protein 200 μM, 298 K. In kind it is binding.

Experiment [3] addresses T2, SHP2 C-SH2 (SHP2 106–220) (Homo sapiens, UniProt Q06124).
T2 sequence (Q06124 106-220): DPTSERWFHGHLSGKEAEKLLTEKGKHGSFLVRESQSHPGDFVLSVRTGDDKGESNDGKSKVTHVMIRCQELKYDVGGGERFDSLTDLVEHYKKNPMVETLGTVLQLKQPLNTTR
Kind of experiment: Isothermal titration calorimetry, peptide titrated onto C-SH2. The format is binding. Background: Isothermal titration calorimetry measures the heat released or taken up as one component is titrated into another.

As for EDSARVpYENVGLE [SHP2-pY580], the “binding to C-SH2 by NMR spectra” value in experiment [1] is “no binding”. In experiment [2], the “binding to N-SH2 by NMR spectra” value was “neither SHP2-pY542 nor SHP2-pY580 bind significantly”.
Turning to `CC[C@H](C)[C@H](NC(=O)[C@H](CC(N)=O)NC(=O)[C@@H](NC(=O)[C@H](Cc1ccc(OP(=O)(O)O)cc1)NC(=O)[C@H](CCC(=O)O)NC(=O)[C@H](Cc1c[nH]cn1)NC(=O)CNC(=O)[C@H](CCCCN)NC(=O)[C@H](CCCNC(=N)N)NC(=O)[C@H](CCCCN)NC(C)=O)[C@@H](C)O)C(=O)N[C@@H](CCCCN)C(=O)N[C@@H](Cc1ccc(O)cc1)C(=O)N[C@@H](CO)C(N)=O` [SHP2-pY542] (Ac-KRKGHE[pY]TNIKYS-NH2), in experiment [2], the “binding to N-SH2 by NMR spectra” value is recorded as “neither SHP2-pY542 nor SHP2-pY580 bind significantly”. The compound further displayed a Kd in experiment [3] of 28 µM.
